Laboratory results as given in ChEMBL document CHEMBL1914304 (J Med Chem, 2011).

Legend:
[1] = target: Potassium voltage-gated channel subfamily A member 5 (Homo sapiens) (UniProt P22460); test: Inhibition of Kv1.5 at 10 uM after 5 mins by patch clamp assay
In short: (§1)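 Cardiac ion channel panel run by a contract lab on an automated parallel patch-clamp system at room temperature. Each of 12 cardiac channels was tested with 10 µM compound for 5 min exposure, in two cells per channel (n ≥ 2). Values are reported as mean % inhibition.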

Kir2.1 = target: T1, Kir2.1 (Homo sapiens, UniProt P63252); test: Inhibition of Kir2.1 at 10 uM after 5 mins by patch clamp assay; in short: as §1
T1 sequence (P63252 whole entry): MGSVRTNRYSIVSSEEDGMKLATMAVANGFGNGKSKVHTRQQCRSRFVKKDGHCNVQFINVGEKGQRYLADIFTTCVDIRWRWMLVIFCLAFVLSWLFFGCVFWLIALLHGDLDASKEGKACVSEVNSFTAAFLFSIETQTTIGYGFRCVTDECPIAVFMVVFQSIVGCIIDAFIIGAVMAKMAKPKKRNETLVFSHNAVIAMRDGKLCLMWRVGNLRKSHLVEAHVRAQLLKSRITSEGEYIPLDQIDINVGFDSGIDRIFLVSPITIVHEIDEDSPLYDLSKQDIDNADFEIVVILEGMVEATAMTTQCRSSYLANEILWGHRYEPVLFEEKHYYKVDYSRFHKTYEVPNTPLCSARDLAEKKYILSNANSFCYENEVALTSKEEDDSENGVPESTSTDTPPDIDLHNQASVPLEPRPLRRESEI

[2] = target: Voltage-dependent T-type calcium channel subunit alpha-1H (Homo sapiens) (UniProt O95180); test: Inhibition of Cav3.2 at 10 uM after 5 mins by patch clamp assay
Chain of Voltage-dependent T-type calcium channel subunit alpha-1H (Homo sapiens) (O95180 whole entry): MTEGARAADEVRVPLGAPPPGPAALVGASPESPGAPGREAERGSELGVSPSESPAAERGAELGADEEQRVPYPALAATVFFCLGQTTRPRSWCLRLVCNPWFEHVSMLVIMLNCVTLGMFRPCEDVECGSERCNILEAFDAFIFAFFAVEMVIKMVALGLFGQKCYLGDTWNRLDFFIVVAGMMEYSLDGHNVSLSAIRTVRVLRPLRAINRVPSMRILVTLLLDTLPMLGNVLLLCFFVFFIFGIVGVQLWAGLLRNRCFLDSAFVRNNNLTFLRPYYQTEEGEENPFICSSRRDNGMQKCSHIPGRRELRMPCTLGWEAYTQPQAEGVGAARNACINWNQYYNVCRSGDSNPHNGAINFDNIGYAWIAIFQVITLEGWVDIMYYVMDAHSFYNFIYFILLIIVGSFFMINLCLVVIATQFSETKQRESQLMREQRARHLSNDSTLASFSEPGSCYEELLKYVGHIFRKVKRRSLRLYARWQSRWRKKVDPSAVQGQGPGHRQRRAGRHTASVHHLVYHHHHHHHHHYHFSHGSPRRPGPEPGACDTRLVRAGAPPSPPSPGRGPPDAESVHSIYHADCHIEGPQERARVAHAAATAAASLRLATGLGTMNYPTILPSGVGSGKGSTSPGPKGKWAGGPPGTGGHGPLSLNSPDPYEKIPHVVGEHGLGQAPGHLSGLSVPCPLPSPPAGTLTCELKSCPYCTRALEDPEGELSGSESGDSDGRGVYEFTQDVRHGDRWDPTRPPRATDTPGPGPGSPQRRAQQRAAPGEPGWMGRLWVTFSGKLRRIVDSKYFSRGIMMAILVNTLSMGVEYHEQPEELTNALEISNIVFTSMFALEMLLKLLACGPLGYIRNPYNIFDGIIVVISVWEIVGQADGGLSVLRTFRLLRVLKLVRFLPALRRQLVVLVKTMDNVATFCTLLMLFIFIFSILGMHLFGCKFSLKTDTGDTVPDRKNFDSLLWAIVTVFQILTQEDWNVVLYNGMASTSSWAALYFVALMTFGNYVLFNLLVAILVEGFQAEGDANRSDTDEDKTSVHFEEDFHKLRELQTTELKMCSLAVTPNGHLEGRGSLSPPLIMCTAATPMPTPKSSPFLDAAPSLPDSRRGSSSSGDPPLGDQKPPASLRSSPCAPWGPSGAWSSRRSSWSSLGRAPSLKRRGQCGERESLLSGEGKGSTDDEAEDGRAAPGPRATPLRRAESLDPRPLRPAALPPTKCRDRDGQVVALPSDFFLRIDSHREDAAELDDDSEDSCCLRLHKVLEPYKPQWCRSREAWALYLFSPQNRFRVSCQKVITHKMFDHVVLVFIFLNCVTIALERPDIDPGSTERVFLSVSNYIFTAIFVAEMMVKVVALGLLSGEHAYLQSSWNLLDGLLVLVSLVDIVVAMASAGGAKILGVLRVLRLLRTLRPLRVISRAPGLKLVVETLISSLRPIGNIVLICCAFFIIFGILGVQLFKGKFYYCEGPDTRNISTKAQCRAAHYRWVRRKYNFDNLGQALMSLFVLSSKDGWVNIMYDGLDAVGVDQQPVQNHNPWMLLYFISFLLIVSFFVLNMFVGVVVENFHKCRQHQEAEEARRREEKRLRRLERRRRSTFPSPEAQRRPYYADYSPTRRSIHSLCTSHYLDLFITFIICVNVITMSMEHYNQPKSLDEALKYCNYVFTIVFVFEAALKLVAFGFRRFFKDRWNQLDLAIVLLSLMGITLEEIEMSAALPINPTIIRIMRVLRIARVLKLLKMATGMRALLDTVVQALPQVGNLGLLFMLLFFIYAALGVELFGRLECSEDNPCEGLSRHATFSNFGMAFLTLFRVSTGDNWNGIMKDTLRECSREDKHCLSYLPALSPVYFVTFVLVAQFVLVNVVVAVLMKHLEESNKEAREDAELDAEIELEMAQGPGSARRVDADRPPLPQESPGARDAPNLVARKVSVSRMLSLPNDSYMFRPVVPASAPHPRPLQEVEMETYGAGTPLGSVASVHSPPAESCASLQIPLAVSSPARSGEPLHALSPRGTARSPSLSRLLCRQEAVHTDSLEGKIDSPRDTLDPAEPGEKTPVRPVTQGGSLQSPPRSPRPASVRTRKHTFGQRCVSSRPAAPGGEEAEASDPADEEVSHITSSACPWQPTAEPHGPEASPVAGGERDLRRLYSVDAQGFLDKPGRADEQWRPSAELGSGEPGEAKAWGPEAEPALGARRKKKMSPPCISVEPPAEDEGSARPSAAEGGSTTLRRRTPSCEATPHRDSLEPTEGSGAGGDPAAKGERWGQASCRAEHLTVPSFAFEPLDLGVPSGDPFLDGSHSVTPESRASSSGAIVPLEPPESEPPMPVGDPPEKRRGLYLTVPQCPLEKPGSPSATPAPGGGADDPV
In short: (§2)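 Fixed-concentration screen across a panel of 12 cloned cardiac ion channels. The compound was tested at 10 µM for 5 min exposure at room temperature by automated parallel patch clamp, in two cells (n ≥ 2) per channel. Values are mean percent inhibition of channel current.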

Kv4.3 = target: T2, Kv4.3 (Homo sapiens, UniProt Q9UK17); test: Inhibition of Kv4.3 at 10 uM after 5 mins by patch clamp assay; in short: as §1
T2 sequence (Q9UK17 whole entry): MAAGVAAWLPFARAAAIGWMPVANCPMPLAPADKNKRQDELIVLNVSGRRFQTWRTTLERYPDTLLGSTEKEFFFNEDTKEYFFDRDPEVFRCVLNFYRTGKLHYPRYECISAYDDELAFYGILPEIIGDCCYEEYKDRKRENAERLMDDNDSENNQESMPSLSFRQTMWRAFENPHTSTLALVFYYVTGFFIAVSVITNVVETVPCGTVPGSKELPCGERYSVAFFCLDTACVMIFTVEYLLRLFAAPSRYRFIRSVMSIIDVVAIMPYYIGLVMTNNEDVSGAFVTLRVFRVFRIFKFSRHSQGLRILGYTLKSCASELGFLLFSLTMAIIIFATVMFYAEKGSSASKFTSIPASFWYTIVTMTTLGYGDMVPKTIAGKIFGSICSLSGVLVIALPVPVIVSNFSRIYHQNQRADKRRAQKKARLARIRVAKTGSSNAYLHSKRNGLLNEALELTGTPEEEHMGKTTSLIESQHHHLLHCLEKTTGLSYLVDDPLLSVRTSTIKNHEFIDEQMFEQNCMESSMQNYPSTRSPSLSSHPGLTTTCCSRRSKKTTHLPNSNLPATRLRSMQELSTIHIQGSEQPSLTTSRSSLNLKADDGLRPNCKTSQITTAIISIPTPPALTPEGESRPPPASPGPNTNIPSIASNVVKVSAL

[3] = target: T3, Potassium/sodium hyperpolarization-activated cyclic nucleotide-gated channel 4 (Homo sapiens) (UniProt Q9Y3Q4); test: Inhibition of HCN4 at 10 uM after 5 mins by patch clamp assay; in short: as §1
T3 sequence (whole entry): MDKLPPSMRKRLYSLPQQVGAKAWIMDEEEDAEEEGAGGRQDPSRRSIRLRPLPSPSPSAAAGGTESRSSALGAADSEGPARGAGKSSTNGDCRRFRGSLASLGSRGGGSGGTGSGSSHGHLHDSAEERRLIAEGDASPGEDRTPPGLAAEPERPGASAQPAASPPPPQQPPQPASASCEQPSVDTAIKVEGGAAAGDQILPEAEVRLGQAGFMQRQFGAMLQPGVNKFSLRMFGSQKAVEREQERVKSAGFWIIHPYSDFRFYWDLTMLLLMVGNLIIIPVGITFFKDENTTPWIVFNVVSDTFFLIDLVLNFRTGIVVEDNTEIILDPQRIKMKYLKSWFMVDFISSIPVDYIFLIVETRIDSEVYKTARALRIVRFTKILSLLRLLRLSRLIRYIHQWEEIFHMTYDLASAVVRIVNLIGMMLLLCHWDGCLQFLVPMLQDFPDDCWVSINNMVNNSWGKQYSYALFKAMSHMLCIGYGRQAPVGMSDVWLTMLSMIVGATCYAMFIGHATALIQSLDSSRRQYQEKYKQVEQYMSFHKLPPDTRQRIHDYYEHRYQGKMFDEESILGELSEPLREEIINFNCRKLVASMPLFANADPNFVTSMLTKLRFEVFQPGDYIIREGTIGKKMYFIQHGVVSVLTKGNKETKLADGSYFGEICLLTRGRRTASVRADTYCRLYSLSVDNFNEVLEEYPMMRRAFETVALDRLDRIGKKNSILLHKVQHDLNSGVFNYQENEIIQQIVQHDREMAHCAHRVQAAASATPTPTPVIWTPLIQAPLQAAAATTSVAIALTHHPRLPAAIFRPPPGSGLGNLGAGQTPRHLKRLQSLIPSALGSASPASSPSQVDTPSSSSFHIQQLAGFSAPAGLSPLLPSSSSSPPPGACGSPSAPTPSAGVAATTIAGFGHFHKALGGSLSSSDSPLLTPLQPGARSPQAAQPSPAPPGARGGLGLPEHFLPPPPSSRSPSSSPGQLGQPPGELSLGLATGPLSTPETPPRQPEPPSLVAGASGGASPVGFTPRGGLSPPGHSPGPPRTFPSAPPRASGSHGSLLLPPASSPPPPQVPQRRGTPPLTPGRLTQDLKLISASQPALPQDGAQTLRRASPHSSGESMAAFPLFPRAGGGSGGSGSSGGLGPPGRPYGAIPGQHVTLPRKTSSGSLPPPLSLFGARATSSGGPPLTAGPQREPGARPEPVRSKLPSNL

[4] = target: Sulfonylurea receptor 2, Kir6.2 (Homo sapiens, UniProt O60706+Q14654); test: Inhibition of human kir6.2/SUR2A ion channel coexpressed in human HEK293 cells after 5 mins by patch clamp assay; assay type: cell-based
Chain of Sulfonylurea receptor 2, Kir6.2 (Q14654 whole entry): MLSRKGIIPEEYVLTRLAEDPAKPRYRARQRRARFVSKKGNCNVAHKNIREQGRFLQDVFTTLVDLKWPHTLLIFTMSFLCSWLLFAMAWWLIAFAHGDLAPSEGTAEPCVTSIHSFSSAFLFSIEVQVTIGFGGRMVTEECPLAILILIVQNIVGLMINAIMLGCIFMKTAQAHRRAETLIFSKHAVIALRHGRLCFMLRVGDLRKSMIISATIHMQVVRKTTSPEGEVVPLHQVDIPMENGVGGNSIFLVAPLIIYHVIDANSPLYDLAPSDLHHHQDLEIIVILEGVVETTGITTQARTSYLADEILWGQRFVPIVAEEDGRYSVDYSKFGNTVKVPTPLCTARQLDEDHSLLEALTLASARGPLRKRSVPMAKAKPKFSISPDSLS
Chain of Sulfonylurea receptor 2, Kir6.2 (O60706 whole entry): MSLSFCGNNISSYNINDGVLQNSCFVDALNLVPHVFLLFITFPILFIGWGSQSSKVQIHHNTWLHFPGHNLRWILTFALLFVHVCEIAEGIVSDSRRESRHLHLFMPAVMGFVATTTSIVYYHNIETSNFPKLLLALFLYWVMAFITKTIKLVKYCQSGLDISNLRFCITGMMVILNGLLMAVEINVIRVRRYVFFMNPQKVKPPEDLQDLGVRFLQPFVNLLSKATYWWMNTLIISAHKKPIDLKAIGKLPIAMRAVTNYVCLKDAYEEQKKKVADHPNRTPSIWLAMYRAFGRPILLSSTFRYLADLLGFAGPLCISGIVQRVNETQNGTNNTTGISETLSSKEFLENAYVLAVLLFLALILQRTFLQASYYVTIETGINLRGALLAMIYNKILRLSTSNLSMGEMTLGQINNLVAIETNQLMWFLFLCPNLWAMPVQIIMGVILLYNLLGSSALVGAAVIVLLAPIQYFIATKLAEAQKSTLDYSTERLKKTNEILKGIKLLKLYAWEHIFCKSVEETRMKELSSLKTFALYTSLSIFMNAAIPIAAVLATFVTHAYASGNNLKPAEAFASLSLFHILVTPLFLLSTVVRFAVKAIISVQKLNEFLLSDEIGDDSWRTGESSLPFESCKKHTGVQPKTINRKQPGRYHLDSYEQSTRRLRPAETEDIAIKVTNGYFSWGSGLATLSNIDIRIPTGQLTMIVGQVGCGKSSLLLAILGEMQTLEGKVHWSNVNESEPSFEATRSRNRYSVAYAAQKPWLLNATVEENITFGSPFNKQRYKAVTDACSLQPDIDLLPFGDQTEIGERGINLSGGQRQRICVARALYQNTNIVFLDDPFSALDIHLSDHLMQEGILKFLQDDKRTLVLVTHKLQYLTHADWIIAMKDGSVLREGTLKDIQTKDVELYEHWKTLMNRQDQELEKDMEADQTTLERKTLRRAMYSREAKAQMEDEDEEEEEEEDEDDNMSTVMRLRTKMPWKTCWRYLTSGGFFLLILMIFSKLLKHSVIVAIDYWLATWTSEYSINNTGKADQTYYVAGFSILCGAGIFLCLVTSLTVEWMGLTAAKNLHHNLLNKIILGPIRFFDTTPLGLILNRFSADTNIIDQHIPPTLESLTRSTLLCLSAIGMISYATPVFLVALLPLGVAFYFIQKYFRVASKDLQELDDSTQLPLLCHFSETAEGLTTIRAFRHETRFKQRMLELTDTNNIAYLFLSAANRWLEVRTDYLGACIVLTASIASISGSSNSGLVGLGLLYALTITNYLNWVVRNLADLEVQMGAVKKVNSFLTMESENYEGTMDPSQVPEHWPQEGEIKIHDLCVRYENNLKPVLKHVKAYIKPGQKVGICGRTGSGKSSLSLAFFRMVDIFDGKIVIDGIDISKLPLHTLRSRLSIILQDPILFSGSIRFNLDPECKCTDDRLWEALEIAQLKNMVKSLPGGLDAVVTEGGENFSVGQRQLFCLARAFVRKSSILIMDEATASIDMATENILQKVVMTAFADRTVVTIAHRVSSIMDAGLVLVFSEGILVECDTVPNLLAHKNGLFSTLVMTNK
In short: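 Human KCNJ11 (Kir6.2) and SUR2A were co-expressed in HEK293 cells to give the ATP-sensitive current IKATP. The assay was run at room temperature by automated parallel patch clamp, with dose-response at 0.2, 0.6, 1.6 and 5 µM. Exposure was 5 min per concentration, with each concentration in two cells (n ≥ 2).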

[5] = Inhibition of KvLQT/minK at 10 uM after 5 mins by patch clamp assay; in short: as §2
[6] = target: Sulfonylurea receptor 2, Kir6.2 (Homo sapiens) (UniProt Q14654+O60706); test: Inhibition of Kir6.2/SUR2A at 10 uM after 5 mins by patch clamp assay; in short: as §2

Chain of Potassium voltage-gated channel subfamily A member 5 (Homo sapiens) (P22460 whole entry): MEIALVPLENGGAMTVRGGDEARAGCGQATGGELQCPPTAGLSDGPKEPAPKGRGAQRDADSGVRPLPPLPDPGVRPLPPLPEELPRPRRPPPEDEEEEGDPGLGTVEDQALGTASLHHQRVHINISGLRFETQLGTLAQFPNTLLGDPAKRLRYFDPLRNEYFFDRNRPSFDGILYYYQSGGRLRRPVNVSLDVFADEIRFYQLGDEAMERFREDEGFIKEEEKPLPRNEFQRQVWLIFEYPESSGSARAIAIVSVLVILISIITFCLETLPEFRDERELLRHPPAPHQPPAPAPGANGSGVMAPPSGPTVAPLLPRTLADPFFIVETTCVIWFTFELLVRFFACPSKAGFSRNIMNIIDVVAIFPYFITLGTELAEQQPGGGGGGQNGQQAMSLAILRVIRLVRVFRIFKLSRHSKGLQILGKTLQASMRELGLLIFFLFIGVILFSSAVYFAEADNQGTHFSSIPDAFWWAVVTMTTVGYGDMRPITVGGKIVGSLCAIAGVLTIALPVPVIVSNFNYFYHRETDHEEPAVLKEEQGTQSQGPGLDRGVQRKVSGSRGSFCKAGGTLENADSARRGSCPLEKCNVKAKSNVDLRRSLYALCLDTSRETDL

CCCNCC(O)COc1ccccc1C(=O)CCc1ccccc1 (racemic) [PROPAFENONE]
inhibition [1]: 65.4% | inhibition at 5 min, 10 µM (Kir2.1): 0.2% | inhibition [2]: 60.2% | inhibition at 5 min, 10 µM (Kv4.3): 44.1% | inhibition [3]: 54.6% | IC50 [4]: 2.2 µM | inhibition [5]: 33% | inhibition [6]: 89.6%
